Laboratory results as given in ChEMBL document CHEMBL1177705, “Synthesis and biological characterization of the histone deacetylase inhibitor largazole and C7- modified analogues” (J Med Chem, 2010).
The source made the active and inactive calls. The calls are words filed in the database; no cut-off is given here.

Legend:
[1] = test system: NB-4; test: Effect on differentiation of human NB4 cells assessed as induction of CD11c expression at 5 uM after 48 hrs by propidium iodide staining-base FACS analysis; format: functional
How it was run: (§1)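 NB4 cells in RPMI 1640/FBS at 37 °C, 5% CO2, treated with compounds from DMSO. 2.5 × 10^5 cells were pelleted and PBS-washed, then stained 30 min at 4 °C in the dark with PE-anti-CD11c, with PE-IgG as isotype background control. Cells were resuspended in PBS with 0.25 μg/mL PI and analysed by flow cytometry, excluding PI-positive cells. Run in triplicate.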

[2] = test system: NB-4; test: Effect on differentiation of human NB4 cells assessed as induction of CD11c expression at 5 uM after 24 hrs by propidium iodide staining-base FACS analysis; format: functional; how it was run: as §1
[3] = molecular target: Tubulin (Homo sapiens) (UniProt P68371+Q9H4B7+P0DPH7+P68366+Q13509+Q71U36+P04350+Q3ZCM7+P07437+P68363+Q9BQE3+Q6PEY2+Q13885+Q9BVA1+Q9BUF5); test: Inhibition of HDAC in human NB4 cells assessed as increase in acetylate tubulin level at 5 uM after 24 hrs by Western blot analysis; format: cell-based; conditions: NB-4
How it was run: (§2)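 NB4 cells treated with compounds from DMSO, harvested and PBS-washed. Lysis was 15 min at 4 °C in 50 mM Tris-HCl pH 7.4, 150 mM NaCl, 1% NP40, 10 mM NaF, 1 mM PMSF and protease inhibitors, then spun 30 min at 4 °C. Protein was measured by Bradford and lysates immunoblotted, with ERK1 as loading control.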

[4] = test system: NB-4; test: Induction of p21WAF1/CIP1 expression in human NB4 cells at 5 uM after 24 hrs by Western blot analysis; format: functional, cell-based; how it was run: as §2
[5] = test system: NB-4; test: Cell cycle arrest in human NB4 cells assessed as increase in accumulation at pre-G1 phase at 1 uM after 24 hrs by FACS analysis; format: functional, cell-based
How it was run: (§3)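 NB4 acute promyelocytic leukemia cells grown in RPMI 1640 with heat-inactivated FBS, glutamine, antibiotics, 37 °C, 5% CO2. Compounds given from DMSO. They were kept 30 min in the dark, then DNA content was read by flow cytometry with the pre-G1 fraction scored. Run in triplicate.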

[6] = molecular target: T1, Histone deacetylase 1 (Homo sapiens, UniProt Q13547); test: Inhibition of human recombinant HDAC1 after 15 mins by fluorimetric assay
T1 sequence (Q13547 whole entry): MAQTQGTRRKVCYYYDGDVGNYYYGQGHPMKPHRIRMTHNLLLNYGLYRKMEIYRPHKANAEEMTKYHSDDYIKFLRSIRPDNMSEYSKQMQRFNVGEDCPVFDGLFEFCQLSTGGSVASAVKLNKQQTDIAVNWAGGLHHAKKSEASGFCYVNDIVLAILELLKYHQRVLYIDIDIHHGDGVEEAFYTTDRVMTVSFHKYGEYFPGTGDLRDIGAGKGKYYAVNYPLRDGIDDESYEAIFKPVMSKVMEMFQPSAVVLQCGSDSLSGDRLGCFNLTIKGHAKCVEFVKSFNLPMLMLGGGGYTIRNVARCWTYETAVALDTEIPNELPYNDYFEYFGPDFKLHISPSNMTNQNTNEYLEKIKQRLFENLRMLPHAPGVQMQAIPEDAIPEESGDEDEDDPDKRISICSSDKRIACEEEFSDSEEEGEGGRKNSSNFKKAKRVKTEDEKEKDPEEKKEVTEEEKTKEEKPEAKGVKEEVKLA

[7] = molecular target: Histone deacetylase 4 (Homo sapiens, UniProt P56524); test: Inhibition of human recombinant HDAC4 after 15 mins by fluorimetric assay
Sequence of Histone deacetylase 4 (P56524 whole entry): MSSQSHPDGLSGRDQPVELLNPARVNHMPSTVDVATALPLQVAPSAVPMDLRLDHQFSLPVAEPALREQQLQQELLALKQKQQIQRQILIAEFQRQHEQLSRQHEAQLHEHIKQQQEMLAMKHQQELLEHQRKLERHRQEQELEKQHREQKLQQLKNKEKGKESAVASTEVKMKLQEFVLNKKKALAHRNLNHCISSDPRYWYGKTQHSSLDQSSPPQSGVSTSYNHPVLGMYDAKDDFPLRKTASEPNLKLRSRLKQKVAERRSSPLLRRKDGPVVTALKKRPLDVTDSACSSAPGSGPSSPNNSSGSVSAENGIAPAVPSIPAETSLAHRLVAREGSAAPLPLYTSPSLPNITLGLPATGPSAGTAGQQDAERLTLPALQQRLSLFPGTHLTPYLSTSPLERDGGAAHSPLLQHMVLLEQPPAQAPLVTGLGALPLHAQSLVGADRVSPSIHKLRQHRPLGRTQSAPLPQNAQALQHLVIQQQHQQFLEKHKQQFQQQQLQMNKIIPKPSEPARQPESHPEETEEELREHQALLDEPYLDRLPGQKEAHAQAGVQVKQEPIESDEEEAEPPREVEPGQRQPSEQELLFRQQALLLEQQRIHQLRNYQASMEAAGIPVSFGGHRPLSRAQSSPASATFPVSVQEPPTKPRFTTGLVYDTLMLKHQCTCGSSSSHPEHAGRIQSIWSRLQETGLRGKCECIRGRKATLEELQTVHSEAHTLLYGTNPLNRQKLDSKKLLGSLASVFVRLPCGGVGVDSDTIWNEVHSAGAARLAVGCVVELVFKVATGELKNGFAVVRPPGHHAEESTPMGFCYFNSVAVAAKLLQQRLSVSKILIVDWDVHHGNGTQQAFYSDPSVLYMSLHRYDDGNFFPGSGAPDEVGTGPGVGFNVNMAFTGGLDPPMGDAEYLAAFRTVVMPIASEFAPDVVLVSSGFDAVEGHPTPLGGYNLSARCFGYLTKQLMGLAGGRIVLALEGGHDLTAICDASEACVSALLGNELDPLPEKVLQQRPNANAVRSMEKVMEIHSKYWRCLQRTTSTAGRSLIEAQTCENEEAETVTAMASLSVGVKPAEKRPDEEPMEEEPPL

[8] = test system: NB-4; test: Cell cycle arrest in human NB4 cells assessed as increase in accumulation at pre-G1 phase at 5 uM after 24 hrs by FACS analysis; format: functional, cell-based; how it was run: as §3
[9] = molecular target: Histone deacetylase (Homo sapiens) (UniProt Q13547+O15379+Q9UBN7+Q92769+Q9UQL6+Q8WUI4+Q9BY41+Q96DB2+P56524+Q9UKV0+Q969S8); conditions: NB-4, at 5 µM
[10] = molecular target: T1, Histone deacetylase 1; test: Ratio of compound IC50 to largazole IC50 for human recombinant HDAC1
How it was run: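 Enzyme was preincubated with compound 15 min at 37 °C, then 50 μM specific fluorogenic substrate was added. Reaction ran 1 h at 37 °C with gentle shaking, read by fluorescence; IC50 derived.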

[11] = molecular target: T1, Histone deacetylase 1; test: Ratio of largazole IC50 to compound IC50 for human recombinant HDAC1
[12] = test system: NB-4; test: Cell cycle arrest in human NB4 cells assessed as mild increase in accumulation at pre-G1 phase at 5 uM after 48 hrs by FACS analysis; format: functional, cell-based; how it was run: as §3

| increase in acetylated tubulin (active/not active) [3] | IC50 [6] [nM] | IC50 [7] [nM] | inhibition [9] | Ratio IC50 [10] | Ratio IC50 [11] | Structure (SMILES) | Activity [1] [%] | Activity [2] [%] | Activity [4] | Activity [5] | Activity [8] | Activity [12] |
| --- | --- | --- | --- | --- | --- | --- | --- | --- | --- | --- | --- | --- |
| Active | 13.7 | 7500 | Active |  |  | CCCCCCCC(=O)SCC/C=C/[C@@H]1CC(=O)NCc2nc(cs2)C2=N[C@@H](CS2)C(=O)N[C@@H](C(C)C)C(=O)O1 | 5 | 5 | Active | Active | Active |  |
| Active |  |  |  |  |  | O=C(CCCCCCC(=O)Nc1ccccc1)NO |  |  | Active |  | Active |  |
|  |  |  |  |  |  | CC1=C(/C=C/C(C)=C/C=C/C(C)=C/C(=O)O)C(C)(C)CCC1 |  |  |  | Active |  |  |
| Active | 4.5 | 3000 | Active |  |  | CCCCCCCC(=O)SCC/C=C/[C@@H]1CC(=O)NCc2nc(cs2)C2=N[C@@](Cc3ccccc3)(CS2)C(=O)N[C@@H](C(C)C)C(=O)O1 | 5 | 5 | Active | Active | Active |  |
| Active | 161 | 4900 | Active | 10 |  | CCCCCCCC(=O)SCC/C=C/[C@@H]1CC(=O)NCc2nc(cs2)C2=N[C@@](CC)(CS2)C(=O)N[C@@H](C(C)C)C(=O)O1 | 5 | 5 | Active | Active | Active |  |
| inactive | 4.7 | 3000 | Active |  | 2 | CCCCCCCC(=O)SCC/C=C/[C@@H]1CC(=O)NCc2nc(cs2)-c2nc(cs2)C(=O)N[C@@H](C(C)C)C(=O)O1 | 5 | 5 |  |  | inactive | Active |
|  |  |  |  |  |  | Nc1ccccc1NC(=O)c1ccc(CNC(=O)OCc2cccnc2)cc1 |  |  | Active |  | Active |  |

| Structure (SMILES) | increase in acetylated tubulin (active/not active) [3] | IC50 [6] [nM] | IC50 [7] [nM] | inhibition [9] | Ratio IC50 [10] | Ratio IC50 [11] | Activity [1] [%] | Activity [2] [%] | Activity [4] | Activity [5] | Activity [8] | Activity [12] |
| --- | --- | --- | --- | --- | --- | --- | --- | --- | --- | --- | --- | --- |
| CCCCCCCC(=O)SCC/C=C/[C@@H]1CC(=O)NCc2nc(cs2)C2=N[C@@](C)(CS2)C(=O)N[C@@H](C(C)C)C(=O)O1 [LARGAZOLE] | Active | 11.4 | 3000 | Active |  |  | 5 | 5 | Active | Active | Active |  |
